The source made the active and inactive calls. The rule behind the calls is not given here.
Target: T1, Bile acid receptor (Homo sapiens) (UniProt Q96RI1)
T1 sequence (whole entry): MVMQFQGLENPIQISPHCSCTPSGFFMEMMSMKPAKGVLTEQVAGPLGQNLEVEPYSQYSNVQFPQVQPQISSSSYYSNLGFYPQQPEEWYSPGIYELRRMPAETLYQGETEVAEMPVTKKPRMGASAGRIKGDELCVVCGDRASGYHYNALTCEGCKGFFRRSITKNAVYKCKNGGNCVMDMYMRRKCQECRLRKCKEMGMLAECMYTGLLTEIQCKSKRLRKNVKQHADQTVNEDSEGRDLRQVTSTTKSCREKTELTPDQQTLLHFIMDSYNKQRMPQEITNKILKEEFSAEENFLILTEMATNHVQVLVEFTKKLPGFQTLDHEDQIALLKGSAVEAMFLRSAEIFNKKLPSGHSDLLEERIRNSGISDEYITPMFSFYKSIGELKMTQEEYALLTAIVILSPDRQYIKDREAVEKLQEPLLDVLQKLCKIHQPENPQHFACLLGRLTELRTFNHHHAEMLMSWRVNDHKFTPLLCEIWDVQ
Assay: Activity at FXR (unknown origin)
Procedure, shortened: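 Eight-point serial dilutions tested in an in-house AlphaScreen-based nuclear receptor panel; activity derived from nonlinear regression curves.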

N#Cc1c(-c2cccs2)nc(SCc2cccc(CC(=O)O)c2)[nH]c1=O
Activity: inactive
